Reference: ChEMBL document CHEMBL1140214, “Antitumor activity of new substituted 3-(5-imidazo[2,1-b]thiazolylmethylene)-2-indolinones and 3-(5-imidazo[2,1-b]thiadiazolylmethylene)-2-indolinones: selectivity against colon tumor cells and effect on cell cycle-related events” (2008)

Assays:
[1] = Antitumor activity against human CNS cancer cells after 48 hrs by SRB assay; type: functional, Cancer cell lines; conditions: for TGI: read-out: pTGI (converted)
In short: (§1)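 NCI 60-cell panel two-stage screen: a single-dose pass at 10^-5 M, then five-dose testing for active compounds. Compounds were dissolved in DMSO and tested at five 10-fold dilutions, the highest 10^-4 M (10^-3 M in some cases). Results are given as the negative log molar concentration at three end points: pGI50, pTGI (total growth inhibition) and pLC50. Means are panel-subtype averages.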

[2] = Antitumor activity against human Breast cancer cells after 48 hrs by SRB assay; type: functional, Cancer cell lines; conditions: for GI50 / LC50 / TGI: Homo sapiens, Cancer cell lines, 48 h; for TGI: read-out: pTGI (converted); in short: as §1
[3] = tested on: NSCLC; experiment: Antitumor activity against human NSCLC cells after 48 hrs by SRB assay; type: functional; conditions: for GI50 / LC50 / TGI: Homo sapiens, NSCLC, 48 h; for TGI: read-out: pTGI (converted); in short: as §1
[4] = tested on: Leukemia cell; experiment: Antitumor activity against human Leukemia cells after 48 hrs by SRB assay; type: functional; conditions: for TGI: read-out: pTGI (converted); in short: as §1
[5] = Antitumor activity against human Colon cancer cells after 48 hrs by SRB assay; type: functional, Cancer cell lines; conditions: for TGI: read-out: pTGI (converted); in short: as §1
[6] = Antitumor activity against human renal cancer cells after 48 hrs by SRB assay; type: functional, Cancer cell lines; conditions: for GI50 / LC50 (concentration killing 50% of cells) / TGI: Homo sapiens, Cancer cell lines, 48 h; for TGI: read-out: pTGI (converted); in short: as §1
[7] = Antitumor activity against human prostate cancer cells after 48 hrs by SRB assay; type: functional, Cancer cell lines; conditions: for TGI: read-out: pTGI (converted); in short: as §1
[8] = tested on: Melanoma cell; experiment: Antitumor activity against human Melanoma cells after 48 hrs by SRB assay; type: functional; conditions: for CC50: read-out: pLC50 (the source's name) (converted); for TGI: read-out: pTGI (converted); in short: as §1
[9] = Antitumor activity against human ovarian cancer cells after 48 hrs by SRB assay; type: functional, Cancer cell lines; conditions: for GI50 / LC50 (concentration killing 50% of cells) / TGI: Homo sapiens, Cancer cell lines, 48 h; for TGI: read-out: pTGI (converted); in short: as §1
[10] = Homo sapiens, Cancer cell lines, 48 h
[11] = Homo sapiens, Cancer cell lines, 48 h, read-out: pGI50 (converted)
[12] = Homo sapiens, Leukemia cell, 48 h
[13] = Homo sapiens, Melanoma cell, 48 h, read-out: pGI50 (converted)
[14] = Homo sapiens, Melanoma cell, 48 h

Cc1cn2c(/C=C3/C(=O)Nc4ccc(O)cc43)c(-c3ccc(Cl)cc3)nc2s1 showed a GI50 [1] of 13.18 µM, an LC50 [1, 10] of 81.3 µM and a GI50 [1, 11] of 13.2 µM. It also gave a TGI [1, 10] of 35.5 µM, a GI [2] of 15.85 µM and a GI50 [2] of 15.8 µM. It also gave an LC50 [2] of 95.5 µM, a TGI [2] of 56.2 µM and a GI [3] of 16.6 µM. The GI50 [3] was 16.6 µM, the LC50 [3] was 91.2 µM and the TGI [3] was 55 µM. The GI [4] was 12.59 µM, the GI50 [4, 12] was 12.6 µM and the LC50 (concentration killing 50% of cells) [4, 12] was 95.5 µM. For the same compound, the TGI [4, 12] was 38.9 µM, the GI [5] was 24.55 µM and the GI50 [5, 10] was 24.5 µM. The TGI [5, 10] was 75.9 µM, the GI [6] was 15.14 µM and the GI50 [6] was 15.1 µM. It also gave an LC50 (concentration killing 50% of cells) [6] of 87.1 µM, a TGI [6] of 50.1 µM and a GI [7] of 15.14 µM. The GI50 [7, 10] was 15.1 µM, the LC50 [7, 10] was 79.4 µM and the TGI [7, 10] was 50.1 µM. The GI50 [8] was 15.14 µM, the GI50 [8, 13] was 15.1 µM and the CC50 [8, 14] was 89.1 µM. It also gave a TGI [8, 14] of 57.5 µM, a GI [9] of 13.8 µM and a GI50 [9] of 13.8 µM. It also gave an LC50 (concentration killing 50% of cells) [9] of 89.1 µM and a TGI [9] of 44.7 µM.
With Cc1cn2c(/C=C3/C(=O)N(C)c4ccc(O)cc43)c(C)nc2s1 the GI50 [1] was 4.57 µM, the GI50 [1, 11] was 4.57 µM and the TGI [1, 10] was 37.2 µM. The GI [2] was 4.57 µM, the GI50 [2] was 4.57 µM and the TGI [2] was 38 µM. It also gave a GI [3] of 12.88 µM, a GI50 [3] of 12.9 µM and a TGI [3] of 67.6 µM. It also gave a GI [4] of 3.39 µM, a GI50 [4, 12] of 3.39 µM and a TGI [4, 12] of 27.5 µM. The GI [5] was 3.89 µM, the GI50 [5, 10] was 3.89 µM and the TGI [5, 10] was 56.2 µM. The GI [6] was 13.18 µM, the GI50 [6] was 13.2 µM and the TGI [6] was 85.1 µM. The GI [7] was 12.59 µM, the GI50 [7, 10] was 12.6 µM and the GI50 [8] was 7.41 µM. For the same compound, the GI50 [8, 13] was 7.41 µM, the TGI [8, 14] was 63.1 µM and the GI [9] was 9.12 µM. For the same compound, the GI50 [9] was 9.12 µM and the TGI [9] was 52.5 µM.
For Cc1ccc(-c2nc3sc(C)cn3c2/C=C2/C(=O)Nc3ccc(Cl)cc32)cc1, the GI50 [1] was 6.61 µM, the LC50 [1, 10] was 55 µM and the GI50 [1, 11] was 6.61 µM. It also gave a TGI [1, 10] of 20.4 µM, a GI [2] of 12.59 µM and a GI50 [2] of 12.6 µM. For the same compound, the LC50 [2] was 75.9 µM, the TGI [2] was 38.9 µM and the GI [3] was 13.49 µM. The GI50 [3] was 13.5 µM, the LC50 [3] was 69.2 µM and the TGI [3] was 37.2 µM. It also gave a GI [4] of 22.91 µM, a GI50 [4, 12] of 22.9 µM and a TGI [4, 12] of 72.4 µM. It also gave a GI [5] of 18.62 µM, a GI50 [5, 10] of 18.6 µM and an LC50 (50% lethal concentration) [5, 10] of 79.4 µM. The TGI [5, 10] was 43.7 µM, the GI [6] was 12.59 µM and the GI50 [6] was 12.6 µM. It also gave an LC50 (concentration killing 50% of cells) [6] of 64.6 µM, a TGI [6] of 32.4 µM and a GI [7] of 22.39 µM. The GI50 [7, 10] was 22.4 µM, the TGI [7, 10] was 55 µM and the GI50 [8] was 14.79 µM. It also gave a GI50 [8, 13] of 14.8 µM, a CC50 [8, 14] of 66.1 µM and a TGI [8, 14] of 31.6 µM. The GI [9] was 14.45 µM, the GI50 [9] was 14.5 µM and the LC50 (concentration killing 50% of cells) [9] was 74.1 µM. For the same compound, the TGI [9] was 34.7 µM.
